Test results taken from ChEMBL document CHEMBL1944565, “Exploration of α-aminophosphonate N-derivatives as novel, potent and selective inhibitors of protein tyrosine phosphatases” (Eur J Med Chem, 2012).

Legend:
[1] = target: T1, Tyrosine-protein phosphatase non-receptor type 9 (Homo sapiens, UniProt P43378); assay: Inhibition of human PTP-MEG2 using p-nitrophenol phosphate as substrate incubated for 35 mins prior to substrate addition measured after 30 mins by spectrophotometry
T1 sequence (P43378 whole entry): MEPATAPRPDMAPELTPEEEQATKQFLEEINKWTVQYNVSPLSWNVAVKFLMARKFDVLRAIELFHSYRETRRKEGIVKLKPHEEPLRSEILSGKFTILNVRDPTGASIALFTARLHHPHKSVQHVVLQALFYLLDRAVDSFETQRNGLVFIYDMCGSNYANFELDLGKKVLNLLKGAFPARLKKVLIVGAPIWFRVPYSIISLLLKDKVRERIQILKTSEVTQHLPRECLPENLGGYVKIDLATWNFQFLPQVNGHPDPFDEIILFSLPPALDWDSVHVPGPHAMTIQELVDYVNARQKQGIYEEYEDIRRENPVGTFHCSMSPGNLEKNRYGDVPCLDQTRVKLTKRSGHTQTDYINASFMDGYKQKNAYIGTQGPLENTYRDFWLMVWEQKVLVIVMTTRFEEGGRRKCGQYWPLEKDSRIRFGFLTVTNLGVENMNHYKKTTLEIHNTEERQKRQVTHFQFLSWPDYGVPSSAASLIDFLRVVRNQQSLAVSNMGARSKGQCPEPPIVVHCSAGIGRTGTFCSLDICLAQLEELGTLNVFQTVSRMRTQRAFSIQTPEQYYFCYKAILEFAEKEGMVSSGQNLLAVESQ
Procedure, shortened: (§1)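 Recombinant human phosphatase, expressed and purified, in 20 mM MOPS pH 7.2 with 50 mM NaCl. Preincubated with inhibitor at various concentrations for 35 min at 37 °C. p-NPP (0.1 M stock) added and reaction run about 30 min, then stopped with 2 M NaOH.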

[2] = target: T2, Tyrosine-protein phosphatase non-receptor type 2 (Homo sapiens, UniProt P17706); assay: Inhibition of human TCPTP using p-nitrophenol phosphate as substrate incubated for 35 mins prior to substrate addition measured after 30 mins by spectrophotometry; procedure, shortened: as §1
T2 sequence (P17706 whole entry): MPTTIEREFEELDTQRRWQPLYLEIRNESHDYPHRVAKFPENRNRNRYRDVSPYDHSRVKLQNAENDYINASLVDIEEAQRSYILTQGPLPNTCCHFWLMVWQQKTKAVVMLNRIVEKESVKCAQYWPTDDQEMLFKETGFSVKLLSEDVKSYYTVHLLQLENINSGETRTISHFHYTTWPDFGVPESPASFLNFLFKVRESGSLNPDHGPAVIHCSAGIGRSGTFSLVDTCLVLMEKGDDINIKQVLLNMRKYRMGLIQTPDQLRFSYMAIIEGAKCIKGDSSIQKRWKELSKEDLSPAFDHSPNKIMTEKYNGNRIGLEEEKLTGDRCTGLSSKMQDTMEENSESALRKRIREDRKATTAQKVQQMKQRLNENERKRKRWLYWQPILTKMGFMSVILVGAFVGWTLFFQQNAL

[3] = target: Tyrosine-protein phosphatase non-receptor type 6 (Homo sapiens, UniProt P29350); assay: Inhibition of human SHP1 using p-nitrophenol phosphate as substrate incubated for 35 mins prior to substrate addition measured after 30 mins by spectrophotometry; procedure, shortened: as §1
Chain of Tyrosine-protein phosphatase non-receptor type 6 (P29350 whole entry): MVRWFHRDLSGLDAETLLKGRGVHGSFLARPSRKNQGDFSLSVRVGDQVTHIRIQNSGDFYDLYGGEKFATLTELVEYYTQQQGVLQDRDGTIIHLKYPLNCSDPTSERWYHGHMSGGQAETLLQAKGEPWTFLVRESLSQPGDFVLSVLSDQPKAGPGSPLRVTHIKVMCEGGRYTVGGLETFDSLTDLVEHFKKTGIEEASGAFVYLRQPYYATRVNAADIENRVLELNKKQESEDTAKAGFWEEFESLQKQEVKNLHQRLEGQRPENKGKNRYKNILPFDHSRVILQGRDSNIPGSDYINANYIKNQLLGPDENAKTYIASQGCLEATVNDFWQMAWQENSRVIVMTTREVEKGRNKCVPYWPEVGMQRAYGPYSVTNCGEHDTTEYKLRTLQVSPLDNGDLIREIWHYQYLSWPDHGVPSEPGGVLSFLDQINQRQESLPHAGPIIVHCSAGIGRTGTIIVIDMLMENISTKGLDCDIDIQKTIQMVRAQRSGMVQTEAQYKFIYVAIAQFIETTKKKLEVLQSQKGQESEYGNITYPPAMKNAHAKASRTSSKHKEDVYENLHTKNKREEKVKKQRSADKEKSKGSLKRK

[4] = target: T3, Tyrosine-protein phosphatase non-receptor type 1 (Homo sapiens, UniProt P18031); assay: Inhibition of human PTP1B using p-nitrophenol phosphate as substrate incubated for 35 mins prior to substrate addition measured after 30 mins by spectrophotometry; procedure, shortened: as §1
T3 sequence (P18031 whole entry): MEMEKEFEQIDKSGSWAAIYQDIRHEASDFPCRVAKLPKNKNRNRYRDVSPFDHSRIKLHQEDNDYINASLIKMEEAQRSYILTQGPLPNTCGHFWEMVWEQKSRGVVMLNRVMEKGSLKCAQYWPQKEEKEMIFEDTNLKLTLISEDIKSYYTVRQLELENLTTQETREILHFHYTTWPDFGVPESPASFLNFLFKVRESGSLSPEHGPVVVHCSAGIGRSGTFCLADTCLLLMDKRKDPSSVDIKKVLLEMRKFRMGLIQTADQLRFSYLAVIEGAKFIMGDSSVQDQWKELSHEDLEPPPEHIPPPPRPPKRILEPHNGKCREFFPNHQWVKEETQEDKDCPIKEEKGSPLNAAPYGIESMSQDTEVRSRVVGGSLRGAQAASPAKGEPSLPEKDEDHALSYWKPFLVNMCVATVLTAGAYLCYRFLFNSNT

[5] = target: T4, Tyrosine-protein phosphatase non-receptor type 11 (Homo sapiens, UniProt Q06124); assay: Inhibition of human SHP2 using p-nitrophenol phosphate as substrate incubated for 35 mins prior to substrate addition measured after 30 mins by spectrophotometry; procedure, shortened: as §1
T4 sequence (Q06124 whole entry): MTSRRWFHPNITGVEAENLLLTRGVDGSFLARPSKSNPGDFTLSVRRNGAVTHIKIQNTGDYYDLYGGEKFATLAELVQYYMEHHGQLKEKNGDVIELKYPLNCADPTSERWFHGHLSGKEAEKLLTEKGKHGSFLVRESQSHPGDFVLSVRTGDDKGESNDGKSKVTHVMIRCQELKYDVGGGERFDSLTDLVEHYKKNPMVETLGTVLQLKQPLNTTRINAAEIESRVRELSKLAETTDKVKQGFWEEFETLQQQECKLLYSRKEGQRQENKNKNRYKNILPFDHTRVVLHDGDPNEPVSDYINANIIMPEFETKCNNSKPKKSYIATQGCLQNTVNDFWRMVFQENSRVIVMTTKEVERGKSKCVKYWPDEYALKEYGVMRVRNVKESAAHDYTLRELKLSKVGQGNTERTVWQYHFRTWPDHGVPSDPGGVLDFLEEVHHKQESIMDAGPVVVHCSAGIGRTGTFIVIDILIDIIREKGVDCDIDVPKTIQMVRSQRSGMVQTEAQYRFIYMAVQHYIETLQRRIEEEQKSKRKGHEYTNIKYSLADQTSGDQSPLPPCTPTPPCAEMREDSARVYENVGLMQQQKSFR

Row | IC50 [1] [mM] | IC50 [2] [mM] | IC50 [3] [mM] | IC50 [4] [mM] | IC50 [5] [mM] | Compound
1 | > 10 | > 10 | > 10 | > 10 | > 10 | CCOP(=O)(O)C(N[C@@H](C)C(=O)O)c1ccccc1O (stereo not given in full)
2 | > 10 | > 10 | > 10 | > 10 | > 10 | CCOP(=O)(O)C(N[C@@H](Cc1c[nH]c2ccccc12)C(=O)O)c1ccccc1O (stereo not given in full)
3 | > 10 | > 10 | > 10 | > 10 | > 10 | CCOP(=O)(O)C(N[C@@H](Cc1ccccc1)C(=O)O)c1ccccc1O (stereo not given in full)
4 | > 10 | > 10 | > 10 | > 10 | > 10 | CCOP(=O)(O)C(N[C@@H](CS)C(=O)O)c1ccccc1O (stereo not given in full)
5 | > 10 | > 10 | > 10 | > 10 | > 10 | CCOP(=O)(O)C(N[C@H](C(=O)O)[C@@H](C)O)c1ccccc1O (stereo not given in full)
6 | > 10 | > 10 | > 10 | > 10 | > 10 | CCOP(=O)(O)C(NCC(=O)O)c1ccccc1O (stereo not given)
7 | > 10 | 0.178 | 0.167 | 0.334 | 0.21 | CCOP(=O)(O)C(N[C@@H](Cc1cnc[nH]1)C(=O)O)c1ccccc1O (stereo not given in full)
8 | > 10 | > 10 | > 10 | > 10 | > 10 | CCOP(=O)(O)C(NCCNC(c1ccccc1O)P(=O)(O)OCC)c1ccccc1O (stereo not given)
